Experimental data gathered from unrelated publications.
Each line is one published result; the experiments were not run side by side.
Cell line: LNCaP
Observed: cell growth or viability

Compound	technique	tested at	time	endpoint	value
C[C@]12CC[C@H](O)CC1=CC[C@@H]1[C@@H]2CC[C@]2(C)C(c3cccnc3)=CC[C@@H]12	MTT			GI50	11.2 µM
FC(F)(F)c1ccc(C(c2c[nH]c3ccccc23)c2c[nH]c3ccccc23)cc1	MTT	20 µM	48 h	inhibition	97%
CC(O)(CS(=O)(=O)c1ccc(F)cc1)C(=O)Nc1ccc(C#N)c(C(F)(F)F)c1 (stereo not shown)	XTT		7 days	IC50	4.6 µM
O=C(O)C(c1c[nH]c2ccccc12)c1c[nH]c2ccccc12	MTT	100 µM	48 h	inhibition	34%
C[C@]12CC[C@H](O)CC1=CC[C@@H]1[C@@H]2CC[C@]2(C)C(n3cnc4ccccc43)=CC[C@@H]12	XTT		7 days	IC50	2.6 µM
COC1=CC(=O)N(C(=O)[C@@H](CCC(Cl)(Cl)Cl)NC(=O)C(C)(C)C)[C@@H]1CCC(Cl)Cl	resazurin		96 h	IC50	6.9 µM
COc1cc(Nc2nccc(-c3cnn4nc(OC)ccc34)n2)cc(C(F)(F)F)c1	ATP luminescence			IC50	0.47 µM
CC(=O)O[C@@]12CO[C@@H]1C[C@H](O)[C@@]1(C)C(=O)[C@H](O)C3=C(C)[C@@H](OC(=O)[C@H](O)[C@@H](NC(=O)OC(C)(C)C)c4ccccc4)C[C@@](O)([C@@H](OC(=O)c4ccccc4)[C@H]21)C3(C)C	trypan blue			IC50	0.001 µM
Cn1cc(C(c2ccc(C(=O)O)cc2)c2cn(C)c3ccccc23)c2ccccc21	MTT		48 h	IC50	36 µM
CNC(=O)c1ccc(N2C(=S)N(c3ccc(C#N)c(C(F)(F)F)c3)C(=O)C2(C)C)cc1F	MTT			GI50	13.7 µM
COc1cc(C(=O)c2csc(-c3ccccc3)n2)cc(OC)c1OC	SRB		96 h	IC50	0.028 µM
O=C(O)/C=C/c1cccc(C(c2c[nH]c3ccccc23)c2c[nH]c3ccccc23)c1	MTT		48 h	IC50	43 µM
O=C(CCCCCCC(=O)Nc1ccc(CCF)cc1)NO	MTT		72 h	GI50	4.8 µM
COc1ccc2c(N(C)c3ccc(/C(C)=N/OCCN)cc3)c3c(Cl)coc3nc2c1	trypan blue		72 h	IC50	0.235 µM
CC(C)C[C@H](NC(=O)[C@H](Cc1ccccc1)NC(=O)c1cnccn1)B(O)O	ATP luminescence			IC50	0.019 µM
O=C(CCCCCCC(=O)Nc1ccccc1)NO	MTT		72 h	GI50	5.2 µM
